Screening results from PubChem.
Only some compounds are listed: those with a hit (about 1.8% of all), similar ones and a draw of the others.
MT1-MMP act inh = MT1-MMP (human) activation inhibition | 360,000 tested, 0.061% active | P50281 | GFP/RFP ratio change, % at 20 µM | HT1080 RFP-PRO-GFP cells, GFP/RFP ratio fluorescence, overnight; percent of plate control window, DMSO zero;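 active = GFP/RFP ratio change of at least 30% with cell ATP level not reduced by more than half and red fluorescence within 50% of control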
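Assay system: RFP-PRO-GFP reporter HT1080 cells; read-out basis: GFP/RFP fluorescence ratio; benchmarks: DMSO wells and RFP-L50D-GFP cells; doses: 20 µM single dose, 1% DMSO; schedule: overnight cell settling, then overnight compound exposure, 37 °C, 5% CO2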
SKN-1 inh = blocks SKN-1 activity in C. elegans; C. elegans VP596 Pgst-4::GFP/RFP ratio, acrylamide-induced, 24 h; inhibition, % at 21.8 µM; 360,000 tested, 0.49% active; AID 624304;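 active = interference check ratio from 0.5 to 1.5 plus GFP to RFP signal ratio inhibition reaching or exceeding a fixed threshold, cut at about 30% in these data, passing the limit was not always enough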
DAGLB inh = diacylglycerol lipase beta (human) inhibition; HEK293T DAGLB membrane lysate, EnzChek fluorogenic substrate; inhibition, % at 5.17 µM; 340,000 tested, 0.059% active; in the data active = inhibition above about 34%;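 also: 0% = enzyme with vehicle and 100% = wells lacking enzyme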
Target sequence (Q8NCG7 whole entry, looked up): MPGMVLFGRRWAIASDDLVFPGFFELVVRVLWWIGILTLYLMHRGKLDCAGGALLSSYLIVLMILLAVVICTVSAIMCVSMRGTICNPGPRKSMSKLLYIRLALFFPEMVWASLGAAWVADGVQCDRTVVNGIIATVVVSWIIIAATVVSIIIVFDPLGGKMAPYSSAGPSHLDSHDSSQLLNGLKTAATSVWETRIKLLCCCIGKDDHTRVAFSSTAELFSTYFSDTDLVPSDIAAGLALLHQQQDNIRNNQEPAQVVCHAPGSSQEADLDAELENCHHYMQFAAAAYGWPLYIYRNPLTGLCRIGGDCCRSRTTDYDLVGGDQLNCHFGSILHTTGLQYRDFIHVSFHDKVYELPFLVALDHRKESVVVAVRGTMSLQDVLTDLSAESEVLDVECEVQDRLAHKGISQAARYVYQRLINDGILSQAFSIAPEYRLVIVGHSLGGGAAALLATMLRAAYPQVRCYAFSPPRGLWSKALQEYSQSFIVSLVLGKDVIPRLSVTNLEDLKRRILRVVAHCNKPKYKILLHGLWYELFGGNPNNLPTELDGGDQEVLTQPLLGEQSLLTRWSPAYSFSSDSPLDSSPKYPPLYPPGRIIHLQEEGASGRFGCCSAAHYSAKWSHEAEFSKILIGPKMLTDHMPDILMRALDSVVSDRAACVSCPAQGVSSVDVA
Cneo AK release = Cryptococcus neoformans lysis via adenylate kinase release | C. neoformans lysis, adenylate kinase release luminescence, 4 h; normalised: neutral wells 0, clomiphene wells 100 | lysis activity, % at 15 µM | 360,000 tested, 0.2% active | AID 651654;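 active = mean lysis activity across replicates of at least 80%, whatever share of replicates individually reach that level; inactive = mean lysis activity below 80%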
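Signal: Adenylate kinase release luminescence | Assay system: Log-phase Cryptococcus neoformans yeast cells | Input: Cells at 5 × 10^6 per mL | Buffer or medium: Fresh YPD growth medium | Compound: Single dose | Schedule: Static 4 h at 37 °C with compound, 1 h detection | Controls: Clomiphene | Read-out: Luminescence rise reflecting yeast cell lysis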
hiPSC survival = enhancers of human iPSC single-cell survival. hiPSC single-cell survival, ATPlite luminescence; 100% = ROCK inhibitor wells, 0% = DMSO. survival enhancement, % at 20 µM. 360,000 tested, 0.044% active. AID 602274; in the data active = survival enhancement above about 18%;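 also: cells exposed to compounds for 16 hours before the ATP read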
rRNA inh HTS = selective bacterial rRNA inhibition in E. coli; 350,000 tested, 1.6% active; GFP signal change (wild-type ribosome), % (test concentration not listed); E. coli WT GFP vs humanized-ribosome RFP mutants, fluorescence, 24 h; hits give low values; DMSO median 0, no signal -100;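 active = significant combined selectivity score with lowered wild-type GFP, culture density cut under 30%, mutant RFP and density less affected; inactive = any of these conditions unmet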
HepG2 cytotox = cytotoxic compounds in HepG2 cells | HepG2 viability, ATP luminescence, 72 h | activity change, negative = cytotoxicity, unspecified at 26 µM | shares compounds with rRNA inh HTS | 30 tested, under 10 active;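 active = compounds whose fitted half-maximal signal-loss concentration is at most twice their highest valid dose; inconclusive = flat curve with 30 to 70% signal loss, or poor fit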
AID977621 = growth inhibition of wild-type GFP E. coli, dose response, H69 mutant RFP, cherry-pick. E. coli wild-type GFP strain growth, fluorescence, 24 h. shares compounds with rRNA inh HTS. activity change, negative = inhibition at 50 µM. AID 977621. 1,900 tested, under 10 active;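 active = Wild-type ribosome reporter drop at least double the humanized mutant ribosome reporter drop, growth loss under a set limit; inconclusive = no clear call, values can overlap the other calls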;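 also: wild-type GFP and H69 mutant RFP strains grown together 50/50 in each well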
AID977628 = E. coli growth inhibition, wild-type GFP versus h24 humanized RFP strain, dose response, h24 mutant RFP vs wild-type GFP, cherry-pick | shares compounds with rRNA inh HTS | E. coli WT GFP strain growth, fluorescence, 24 h | activity change, negative = inhibition at 50 µM | 1,900 tested, under 10 active | AID 977628;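 active = compound lowering the normal-ribosome reporter at least twice as much as the humanized-ribosome reporter, growth loss under a set limit; inconclusive = no clear call, values can overlap the other calls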;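 also: wild-type GFP and h24 humanized RFP strains co-cultured 1 to 1 per well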
Numbers without * were called inactive.

For C[C@H](CO)N1C[C@H](C)[C@H](CN(C)Cc2cccc(C(F)(F)F)c2)Oc2ncc(/C=C/c3ccccc3)cc2C1=O the results were Cneo AK release 8.5 and rRNA inh HTS 1.7.
`C[C@@H]1CCCCO[C@H](CN(C)CC2CC2)[C@H](C)CN([C@@H](C)CO)C(=O)c2cc(NC(=O)Nc3cccc4ccccc34)ccc2O1` gave Cneo AK release -0.8, rRNA inh HTS -26.7* and HepG2 cytotox -14.5.
Screening COc1ccc2c3c(n(C)c2c1)[C@@H](CO)N(C(C)=O)CC31CN(C(=O)NC(C)C)C1 returned rRNA inh HTS 5.4.
Screening Cc1ccccc1NC(=O)c1ccccc1N(C)S(=O)(=O)c1ccccc1 returned MT1-MMP act inh -2.0, SKN-1 inh 1.4, DAGLB inh -0.1, hiPSC survival -0.7, rRNA inh HTS -18.9*, AID977621 -21.1 and AID977628 inconclusive.
Screening O=C(NCc1ccccc1)c1nc(S(=O)(=O)Cc2ccccc2)ncc1Cl returned MT1-MMP act inh 0.3, SKN-1 inh 4.1, DAGLB inh 3.3, Cneo AK release 0.2, hiPSC survival 0.0, rRNA inh HTS -24.1*, AID977621 -23.6 and AID977628 -7.22.
For Cc1ccc(S(=O)(=O)N(C)C[C@H]2OCCCC[C@H](C)Oc3ccc(NS(=O)(=O)c4c(C)noc4C)cc3C(=O)N([C@@H](C)CO)C[C@@H]2C)cc1 the results were Cneo AK release -3.9 and rRNA inh HTS -2.2.
For CCC(=O)N1[C@H](CO)[C@H](c2ccc(C#CC3CCCC3)cc2)[C@@H]1CNC(C)C the results were rRNA inh HTS 5.8.
For O=C(C[C@H]1CC[C@@H]2[C@H](COC[C@@H](O)CN2Cc2ccc3c(c2)OCO3)O1)N1CCOCC1 the results were Cneo AK release 2.1 and rRNA inh HTS 5.0.
Screening CS(=O)(=O)Nc1ccc2c(c1)[C@@H]1C[C@H](CC(=O)NCc3ccc(Cl)cc3)O[C@H](CO)[C@@H]1O2 returned Cneo AK release -5.5 and rRNA inh HTS 0.0.
`COc1ccc(CN2C(=O)NC(C)(c3ccc(C)cc3)C2=O)cc1F` (stereo not drawn) gave MT1-MMP act inh -7.0, SKN-1 inh -5.5, DAGLB inh -1.1, Cneo AK release -1.6, hiPSC survival -0.4, rRNA inh HTS -22.2*, AID977621 -9.94 and AID977628 inconclusive.
`COc1ccccc1-c1ccc(SCc2ccc(C)cc2)nn1` gave MT1-MMP act inh 6.4, SKN-1 inh 0.7, DAGLB inh -20.0, hiPSC survival -0.1 and rRNA inh HTS -11.9.
Screening Cc1onc(-c2ccccc2)c1C(=O)Oc1ccccc1 returned MT1-MMP act inh -0.5, SKN-1 inh 3.1, Cneo AK release -0.7, hiPSC survival -0.5, rRNA inh HTS -28.8*, AID977621 -3.33 and AID977628 -2.95.
`CCOc1ccc2nc(NC(=O)CSc3nc(SC)ns3)sc2c1` gave MT1-MMP act inh 2.9, SKN-1 inh 9.1, DAGLB inh -3.7, Cneo AK release -8.3, hiPSC survival -0.2, rRNA inh HTS -24.0* and AID977621 -8.89.
`CCc1ccc(C(=O)Nc2cccnc2Oc2ccc(Cl)cc2)cc1` gave MT1-MMP act inh -7.1, SKN-1 inh 2.3, DAGLB inh -28.4, hiPSC survival 0.8, rRNA inh HTS -20.6* and AID977621 -8.22.
COc1ccccc1C(=O)NNC(=O)c1ccc2ccccc2c1O was read as MT1-MMP act inh 3.8, SKN-1 inh -7.6, DAGLB inh 5.9, Cneo AK release -5.6, hiPSC survival 3.7 and rRNA inh HTS -16.1.
`Cc1ccc(-c2cc(Cc3cccs3)c(=O)[nH]n2)cc1` gave MT1-MMP act inh 2.7, SKN-1 inh 34.3, DAGLB inh -3.8, Cneo AK release 0.3, hiPSC survival 1.1 and rRNA inh HTS 0.0.
CCC(=O)N1CC(=O)N2[C@H](C1)[C@@H](c1ccc(-c3ccccc3F)cc1)[C@@H]2CO was read as rRNA inh HTS 3.1.
For COc1ccc(CC(=O)NCc2cccc(CNC(=O)Cc3ccc(OC)c(OC)c3)c2)cc1OC the results were MT1-MMP act inh -0.3, SKN-1 inh -11.5, DAGLB inh -0.3, Cneo AK release 2.8, hiPSC survival -0.6 and rRNA inh HTS 20.1.
O=C(COC(=O)CCC(=O)c1ccc(F)cc1)Nc1cccc(S(=O)(=O)N2CCCC2)c1 was read as MT1-MMP act inh 4.8, SKN-1 inh -11.4, DAGLB inh -3.2, hiPSC survival 0.5, rRNA inh HTS -21.2*, AID977621 -20.7 and AID977628 -10.8.
CO[C@H]1CN(C)C(=O)c2ccc(NS(=O)(=O)C3CCCCC3)cc2OC[C@@H](C)NC[C@@H]1C was read as rRNA inh HTS 3.9.
Cc1cc(C)cc(Oc2coc3cc(OC(=O)c4cccnc4)ccc3c2=O)c1 was read as MT1-MMP act inh -1.9, SKN-1 inh 8.0, DAGLB inh -3.1, Cneo AK release -1.4 and hiPSC survival -2.5.
For CO[C@@H](CN(C)C(=O)c1ccc2c(c1)OCO2)[C@@H](C)CN([C@@H](C)CO)S(=O)(=O)c1ccc(F)cc1 the results were Cneo AK release 8.9 and rRNA inh HTS 2.9.
